HTRA1 inhibitor = HTRA1 serine protease inhibitors, primary screen, biochemical, fluorescence polarization, HTS | inhibition, % at 5.96 µM | Q92743 | recombinant HTRA1, FP-rhodamine activity-based probe | hit rate 0.5% among 340,000 | AID 504803, 2011; in the data active means inhibition above about 36%;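 further: 0% = enzyme with DMSO and 100% = wells lacking enzyme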
pPAFAH inh = pPAFAH enzyme inhibitors, primary screen, biochemical, fluorescence polarization, human; Platelet-activating factor acetylhydrolase (Homo sapiens), Q13093; recombinant pPAFAH, FP-rhodamine probe fluorescence polarization; inhibition, % at 3.39 µM; hit rate 1.5% among 330,000; AID 463082, 2010;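 active means inhibition above the mean inhibition across the screen plus 3 SD, cut at about 25% in these data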;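 further: inhibitors block binding of the rhodamine activity-based probe so polarization drops; 0% = enzyme with DMSO and 100% = wells lacking pPAFAH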
TCR-CD3 inh = inhibitors of human TCR-CD3 interaction, primary screen, biochemical, fluorescence, TAMRA-labeled TCR probe; T-cell receptor (TCR); inhibition, % at 9.4 µM; hit rate 0.37% among 360,000; in the data active means inhibition above about 19%;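 further: recombinant mutant TCR 2C K166C tagged with TAMRA read by polarization; 0% = receptor in buffer alone and 100% = receptor with positive control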
SIAE primary = human SIAE inhibitors, primary screen, biochemical, fluorescence polarization, FP-Rh probe, 1536-well HTS. Sialate O-acetylesterase (Homo sapiens), Q9HAT2. SIAE FP-Rh probe binding. inhibition, % at 9.66 µM. hit rate 0.69% among 370,000. AID 1053197, 2014;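 active means inhibition above a cutoff: mean of compounds within the control limits plus 3 SD of those, cut at about 17% in these data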;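 further: 0% = plate median of compound wells and 100% = probe without SIAE protein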
Target sequence (Q9HAT2 whole entry, looked up): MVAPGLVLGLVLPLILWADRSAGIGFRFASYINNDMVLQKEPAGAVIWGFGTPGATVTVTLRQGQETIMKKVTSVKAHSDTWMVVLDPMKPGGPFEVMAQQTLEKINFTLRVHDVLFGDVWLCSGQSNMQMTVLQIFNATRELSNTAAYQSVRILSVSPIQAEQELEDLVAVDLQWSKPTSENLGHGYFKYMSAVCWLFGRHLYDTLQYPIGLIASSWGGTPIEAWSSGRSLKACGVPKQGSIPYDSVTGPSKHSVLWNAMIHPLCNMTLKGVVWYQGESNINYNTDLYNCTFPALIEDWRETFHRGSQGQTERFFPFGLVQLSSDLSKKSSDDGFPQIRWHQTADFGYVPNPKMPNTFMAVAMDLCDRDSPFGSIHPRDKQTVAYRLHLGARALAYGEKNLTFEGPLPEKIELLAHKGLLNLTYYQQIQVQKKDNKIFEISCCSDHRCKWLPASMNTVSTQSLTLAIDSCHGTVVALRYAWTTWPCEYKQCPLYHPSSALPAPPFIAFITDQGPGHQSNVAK
mABHD4 FP = ABHD4 inhibitors, primary screen, biochemical, fluorescence polarization, mouse; inhibition, % at 8.92 µM; (Lyso)-N-acylphosphatidylethanolamine lipase (Mus musculus), Q8VD66; purified mABHD4, FP-Rh probe fluorescence polarization; hit rate 0.54% among 370,000; AID 720543, 2013;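 active means inhibition exceeding the mean over every tested compound plus 3 SD, cut at about 30% in these data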;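 further: 0% = plate median of compound wells and 100% = S159A mutant with DMSO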
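Test system: mABHD4 protein | Buffer or medium: HEPES pH 7.0 buffer, 150 mM NaCl, 0.01% Pluronic F-127 | Probe or stimulus: FP-Rh fluorescent activity-based probe, added after compound pre-incubation | Timing: Pre-incubation 45 min, probe exposure 60 min, at 25 °C | Technique: Fluorescence polarization, excitation 525 nm, emission 598 nm, BODIPY TMR filters | Repeats: Single well per compound (singlicate)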
* marks the source's active call; other numbers are inactive results; . = no result given; ! = a repeat was not active. Hits are enriched below; roughly 2.3% of the tested compounds scored in any of these assays.

SMILES	HTRA1 inhibitor	pPAFAH inh	TCR-CD3 inh	SIAE primary	mABHD4 FP
CCCCCCc1cc2cc(S(=O)(=O)c3ccc(F)c(Cl)c3)c(=O)oc2cc1O	-2.4	33.0*	3.9	15.0	2.4
COc1ccc(Sc2ccc(/C=C3\C(=O)NN(c4ccccc4)C3=O)o2)cc1	4.8	29.1*	4.6	9.1	20.5
Cn1ccc2c(N3CCCC3)cc3c(c21)C1CCC3C1 (stereo not drawn)	.	.	-4.9	6.6	4.1
Cc1ccc(S(=O)(=O)N(C)C)cc1NC(=O)COC(=O)CSc1ccccc1	2.2	28.2*	1.9	12.9	0.8
Cc1cc(C)n(-c2nc3ccccc3s2)n1	2.9	2.5	9.3	-1.6	5.6
CC(C)NC(=O)C1(C)CN(S(C)(=O)=O)CC(=O)N1C1CCN(Cc2ccccc2)CC1 (stereo not drawn)	.	.	6.6	-3.1	-3.2
CN(CC(=O)Nc1ccc(C#N)cc1)CC(=O)Nc1ccc(N2CCOCC2)cc1	-2.9	6.6	4.9	-9.4	2.3
O=C(Nc1nc(-c2ccco2)c(-c2ccco2)s1)C1CCC1	9.6	27.7*	-4.5	1.8	13.2
COc1ccc(CC(C)NCC(O)c2ccc(O)c(NC=O)c2)cc1 (stereo not drawn)	3.4	.	26.6*!	7.2	-0.7
O=C(NCCCN1CCCC1=O)c1cc(NS(=O)(=O)c2ccc(F)cc2)cc(NS(=O)(=O)c2ccc(F)cc2)c1	-2.4	33.6*	9.4	0.9	-6.6
COc1ccc(-c2cc(NC(C)=O)c3ncc(-c4ccccc4)n3c2)c(OC)c1	.	.	-4.0	8.3	-3.1
CCCCCCCCN1C(=O)[C@@H](CC(=O)N2CCN(C(=O)OCC)CC2)C[C@@]2(C(=O)OC)C1=C[C@H](C(C)C)O[C@@H]2C1CC1	.	.	.	8.2	-3.6
O=c1[nH]c(SCc2ccc(Cl)cc2)nc2c1CCC2	-3.6	25.7*	1.8	-1.6	-1.2
COc1ccc(-c2nc(-c3ccccc3)c(-c3cc([N+](=O)[O-])ccc3C)[nH]2)cc1OC	-0.4	5.4	5.7	2.9	3.9
Cc1ccccc1OC1(C)CCN(Cc2ccc(-c3ccccn3)cc2)C1 (stereo not drawn)	.	.	-3.1	3.1	7.0
CCS(=O)(=O)c1ccc(O)c(NC(=O)c2ccc(S(=O)(=O)N3CCCCCC3)cc2)c1	0.0	27.9*	0.8	-8.3	-4.2
Cc1cccc(Oc2nc(CN3CCOCC3)nc3sc4c(c23)CCCC4)c1	-10.4	31.5*	0.7	11.5	5.0
O=C(COC(=O)c1ccc(Cl)c(Cl)c1)NC1CCCC1	-1.1	34.2*	-2.0	-8.0	4.4
COc1cc(CNCCO)cc(Cl)c1OCc1ccc(Cl)cc1Cl	-0.8	27.5*	3.3	0.4	16.3
COCCNC(=S)N(C)[C@H]1C[C@H]2c3[nH]c4c(-c5cccc(C)c5)cccc4c3CCN2C[C@H]1[C@H](C)O	.	.	.	4.5	10.5
Cc1ccc(C2CCC3(CCC(=O)N3CCOC(=O)Nc3cccc(C#N)c3)CC2)cc1 (stereo not drawn)	.	.	.	1.8	2.6
Cc1onc(-c2ccccc2Cl)c1C(=O)NCCn1c(C)cc2ccccc21	47.6*	-1.6	.	.	.
Cc1nn(-c2ccccc2)c2c1C(c1ccco1)C(C#N)=C(N)O2 (stereo not drawn)	3.5	5.2	3.5	6.2	13.1
CCN(c1ccccc1)S(=O)(=O)c1ccc(Cl)c(NC(=O)COC(=O)c2ccc(O)cc2)c1	-20.2	33.7*	0.2	-11.4	-22.8
COc1ccccc1N1CCN(CCN2C(=O)CC(=C3c4ccccc4-c4ccccc43)C2=O)CC1	.	29.0*	.	.	.
SMILES	HTRA1 inhibitor	pPAFAH inh	TCR-CD3 inh	SIAE primary	mABHD4 FP
Cc1ccc(SCC(=O)OCC(=O)N(C)CC(=O)Nc2ccccc2Cl)cc1C	-4.9	34.4*	1.0	-0.3	18.9
CC(/C=N/NC(=O)NC1CCCCC1)=C\c1ccccc1	-15.6	29.1*	5.6	-2.1	-1.6
C=CCN1[C@H](C#N)[C@@H](c2ccc(C#Cc3ccccc3OC)cc2)[C@H]1CO	.	.	.	12.6	9.1
COC(=O)C[C@@H]1CC[C@H]2[C@H](COc3ccc(NC(=O)C4CCC4)cc3C(=O)N2C)O1	.	.	.	3.2	5.7
COc1cc(/C=C2\CCCc3c2nc2ccccc2c3C(=O)O)cc([N+](=O)[O-])c1O	5.7	32.3*	-2.2	-0.1	29.1
COC(=O)[C@]12C[C@H](CC(=O)NCc3cccc(C(F)(F)F)c3)C(=O)N(Cc3ccc(Cl)cc3Cl)C1=C[C@H](C(C)(C)C)O[C@@H]2C	.	.	.	-0.9	-5.6
O=C1C2C3C=CC(CO)(O3)C2C(=O)N1c1ccc(-c2ccccc2)cc1 (stereo not drawn)	.	27.8*	.	.	.
Nc1c(C(=O)N/N=C/c2cccnc2)oc2nc(-c3ccco3)cc(-c3ccco3)c12	.	24.0	16.2	5.0	23.2
CC(C)CC(C(=O)Nc1oc(-c2ccco2)c(-c2ccco2)c1C#N)N1C(=O)c2ccccc2C1=O (stereo not drawn)	-2.7	32.2*	-3.5	-7.5	21.6
COC(=O)[C@]12C[C@H](CC(=O)NCC34CC5CC(CC(C5)C3)C4)C(=O)N(Cc3ccc(Cl)cc3Cl)C1=C[C@H](C(C)C)O[C@@H]2C1CC1	.	.	.	-3.0	-6.2
COc1ccc(S[C@]2(C(=O)N3CCOCC3)CC(=O)N(S(=O)(=O)c3ccc(F)cc3)[C@@H]2c2ccc(OC)cc2)cc1	.	.	.	-4.6	6.0
O=C(c1cc2n(n1)C(C(F)(F)F)CC(c1ccco1)N2)N1CCN(c2ccccn2)CC1 (stereo not drawn)	-4.8	9.1	6.1	-4.3	5.0
COC(=O)[C@]12C[C@H](CC(=O)NCC34CC5CC(CC(C5)C3)C4)C(=O)N(Cc3ccccc3)C1=C[C@H](COCc1ccccc1)O[C@@H]2C	.	.	.	2.5	0.1
O=C(/C=C/c1cccc(Cl)c1)c1ccc([N+](=O)[O-])o1	42.9*	13.4	7.0	-5.2	8.0
O=C(C[C@@H]1C/C=C\C[C@@H](Cc2ccc(F)cc2)C(=O)OC[C@@H](Cc2c[nH]c3ccccc23)NC1=O)NCCO	-4.5	25.3*	-1.9	5.2	2.6
COc1ccccc1C(=O)NNC(=O)c1cc2ccccc2cc1O	13.7	.	12.0	5.2	28.7
O=c1/c(=C/c2ccccn2)sc2nc3ccccc3n12	-4.5	3.8	1.0	3.4	7.1
COc1cc2[nH]c(=O)n(CCCCCC(=O)N3CCN(c4ccccc4)CC3)c(=O)c2cc1OC	-0.2	26.9*	-10.8	-0.4	6.0
N/C(=N\C(=O)OCc1ccccc1)N(CC#CC1=CCCCC1)CC1CC1	.	.	.	-3.8	-12.2
CCOC(=O)[C@]12CCCC=C1N(CCCOC)C(=O)[C@@H]2CC(=O)N1CCSCC1	.	.	.	-5.2	-1.1
COc1ccc(NS(=O)(=O)c2ccc(N3CCOCC3)c(NC(=O)c3cccc(F)c3)c2)cc1	-11.2	32.8*	-5.2	3.3	0.3
COc1nc(Nc2ccc(O)cc2)nc(OC(C(F)(F)F)C(F)(F)F)n1	-5.8	1.9	-0.6	-5.8	-13.2
O=C(Nc1ccccc1C(=O)O)c1cc(S(=O)(=O)Nc2cccc(F)c2)ccc1Cl	-14.8	31.3*	2.9	4.5	-18.9
CCN(C(=O)COc1cc(=O)n(CC)c2ccccc12)c1cc(Cl)ccc1OC	-2.3	0.3	0.1	21.7*	0.8
O=C(Nc1cccc(S(=O)(=O)N2CCOCC2)c1)c1ccc2ccccc2n1	-13.8	-1.7	-13.1	-6.9	4.2
CCCn1c(=O)c2ccccc2n2c(Sc3nnnn3-c3ccccc3)nnc12	7.2	26.9*	2.2	-2.6	5.3
CCOC(=O)[C@]12CCCC3=C1N(CCC3)C(=O)[C@@H](CC(=O)NCc1ccccc1)C2	.	.	.	-3.4	-1.9
